The EternaBench riboswitch data

System: MS2 coat protein
Assay: apparent Kd, MS2 coat protein; higher = weaker binding; RNA-MaP array; FMN 200 µM where present
How it was run: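 The titrant was SNAP-549-labelled MS2 coat protein, run from 0.7 or 1.5 nM in doubling steps to 3 µM. It was applied to designs transcribed by stalled E. coli RNA polymerase on Illumina sequencing-chip clusters, without ligand first and then with constant ligand, in 100 mM Tris-HCl pH 7.5, 80 mM KCl, 4 mM MgCl2, BSA, DTT, yeast tRNA and Tween-20. The apparent Kd is the median of filtered per-cluster binding-curve fits, with green signal normalised to red-channel RNA signal and control-cluster median Fmax.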

[1] = designed as: OFF switch for flavin mononucleotide, no ligand
[2] = ligand present: flavin mononucleotide, designed as: OFF switch for flavin mononucleotide
[3] = designed as: ON switch for flavin mononucleotide, no ligand
[4] = ligand present: flavin mononucleotide, designed as: ON switch for flavin mononucleotide

| Sequence | apparent Kd [1] [nM] | apparent Kd [2] [nM] | apparent Kd [3] [nM] | apparent Kd [4] [nM] |
| --- | --- | --- | --- | --- |
| GUAUCGUGAGGAUAUCUAGACUGACUUAGUACAUGUCAGCUGGAGAAGGCACAUGAGGAUCACCCAUGUGAUUA | 22.6 | 73.8 |  |  |
| GUAUCUCACUGAGGAUAUUUACGAUUAGUGUAGACAUGAGGAUCACCCAUGUGGCGUUAGUCACGGGAGAAGGCAGUGCGAUAC |  |  | 114 | 20 |
| GUAUCUUACCAAGGAUAUUUACGAUUAGUGUAGACAUGAGGAUCACCCAUGUGGCCUUAGUCACGGGAGAAGGUGGUUUGAUAC |  |  | 317 | 73.7 |
| GUAUGACAAAGUCAUACCGCUCUGACAUGAGGAUCACCCAUGUAGGAUAUAUUAAUCAAAGAUUAAUAGAAGGACAUGUUUCUU | 35.3 | 79.3 |  |  |
| GUAUUUAGAUAAGGAUAUAAGUCUAUGACAUGAGGAUCACCCAUGUGUGUCUUAGAAGGUAUUUGGGUAAUAUUGUUACAGUAA |  |  |  | 16.2 |
| GUCAAGUGAGGAUAUGAUUGUACAACAGACUAGCAUCUGCAUCAGAAGGCACAUGAGGAUCACCCAUGUUUGUC | 17.5 | 17.7 |  |  |
| GUCAGCUCAUGAGGAUAUACAACACUGCUUCGGCAGUGUAUUAAGAUCACAUGAGGAUCACCCAUGUAGAAGGCACGAGCUGAU | 12.9 | 258 |  |  |
| GUCAGCUCGUGAGGAUAUACAACACCGCUUCGGCAGUGUAUUAAGAUCACAUGAGGAUCACCCAUGUAGAAGGCACGAGCUGAU | 12.9 | 255 |  |  |
| GUCAGCUCGUGAGGAUAUACAACACUGCUUCGGCAGUGCAUUAAGAUCACAUGAGGAUCACCCAUGUAGAAGGCACGAGCUGAU | 15 | 313 |  |  |
| GUCAGCUCGUGAGGAUAUACAACACUGCUUCGGCAGUGUAUUAAGAUCACAUGAGGAUCACCCAUGUAGAAGGCACGAGCUAAU | 15.9 | 267 |  |  |
| GUCAGCUCGUGAGGAUAUACAACACUGCUUCGGCAGUGUAUUAAGAUCACAUGAGGAUCACCCAUGUAGAAGGCACGAGCUGAG | 13 | 200 |  |  |
| GUCAGCUCGUGAGGAUAUACAACACUGCUUCGGCAGUGUAUUAAGAUCACAUGAGGAUCACCCAUGUAGAAGGCACGCGCUGAU | 12.9 | 292 |  |  |
| GUCAGCUCGUGAGGAUAUACAACACUGCUUCGGCAGUGUAUUAAUAUCACAUGAGGAUCACCCAUGUAGAAGGCACGAGCUGAU | 5.07 | 5.81 |  |  |
| GUCAGCUCGUGAGGAUAUACAACACUGCUUUGGCAGUGUAUUAAGAUCACAUGAGGAUCACCCAUGUAGAAGGCACGAGCUGAU | 13.2 | 228 |  |  |
| GUCAGCUCGUGAGGAUAUACAACACUUCUUCGGCAGUGUAUUAAGAUCACAUGAGGAUCACCCAUGUAGAAGGCACGAGCUGAU | 14.1 | 231 |  |  |
| GUCAGCUCGUGAGGAUAUACAAUACUGCUUCGGCAGUGUAUUAAGAUCACAUGAGGAUCACCCAUGUAGAAGGCACGAGCUGAU | 7.88 | 60.4 |  |  |
| GUCAGCUCGUGAGGAUAUACAUCACUGCUUCGGCAGUGUAUUAAGAUCACAUGAGGAUCACCCAUGUAGAAGGCACGAGCUGAU | 42.5 | 620 |  |  |
| GUCAGCUCGUGAGGAUAUACAUGAUAGAUCGAUUAAUUAAUUAAUUUAACAUGAGGAUCACCCAUGUAGAAGGCACGAGCUGAU | 57.2 | 46.6 |  |  |
| GUCAGCUCGUGAGGAUAUACAUGUGCUGGAUACAGCACUAUUAAAUUCACAUGAGGAUCACCCAUGUAGAAGGCACGAGCUGAU | 15.6 | 17.8 |  |  |
| GUCAGCUCGUGAGGAUAUAUAUUAACAUGAGGAUCACCCAUGUAAGAUCAGCUUCGGCAGUUAAUAUAGAAGGCACGAGCUGAC | 168 | 188 |  |  |
| GUCAUCACAUGAGGAUAUGCUCGGGUUUCCCGAGCAGAAGGCAUGGCAUACAUGAGGAUCACCCAUGUUGACAUUAAGAUUGUA |  |  | 10.3 | 6.73 |
| GUCAUCGCAUGAGGAUAUGCUCGGGUUUCCCGAGCAGAAGGCAUGUCAUAAGACAUGAGGAUCACCCAUGUAGUUAAGAUUGUA |  |  | 192 | 12.5 |
| GUCAUGUUAGGAUAUCAAACAUGUGACUUCGGUCACUGUCCUGAGAAGGAACAUGAGGAUCACCCAUGUUGGAC | 17.8 | 47.4 |  |  |
| GUCCUCUCUGAGGAUAUUAUCUGGUUCGAUUGAUAAGAAGGCAGUACAUGAGGAUCACCCAUGUGGGUCGUCUG | 31 | 83.7 |  |  |
| GUCCUUUCUGAGGAUAUUAUCUUUUUCGAUUGAUAAGAAGGCAGUACAUGAGGAUCACCCAUGUGGGUUGUCUG | 31 | 131 |  |  |
| GUCGGAAACGACAAGUAGCAAUCGGAGGAUAUUCAUGGAAACAUGAGGAUCACCCAUGUAAAUUGGGAGAAGGCCGAUUGCUAC |  |  | 1220 | 93.6 |
| GUCGGAAACGACAAGUAGCAAUCGGAGGAUAUUCAUUAAAACAUGAGGAUCACCCAUGUAAAUUGGGAGAAGGCCGAUUGCUAC |  |  | 17.8 | 5.31 |
| GUCGGGUGGGUAGGAUAUGGCUAUGUCUCAUUGCUAGAAGGACCAACUGCUACAUGAGGAUCACCCAUGUCGUAGUGCACCCGG |  |  | 149 | 27.5 |

| Sequence | apparent Kd [1] [nM] | apparent Kd [2] [nM] | apparent Kd [3] [nM] | apparent Kd [4] [nM] |
| --- | --- | --- | --- | --- |
| GUCGUGUGAGGAUAUGGAUAGAAGAAGUGAAAGUAAGCGACCUAGAAGGCACAUGAGGAUCACCCAUGUAUGUG | 45.3 | 75.6 |  |  |
| GUCGUGUUAGGAUAUGGCAACGGCUAGGAAACUAGUUGUUGUUAGAAGGAACAUGAGGAUCACCCAUGUAUGAC | 34.3 | 84.3 |  |  |
| GUCGUUUAUGUAGGAUAUGCGAGGCGAGCCUAAGCAGAAGGACAUGAGGAUCACCCAUGUAUUGCGGUCUGCGUUCAGAUCGCU | 45 | 174 |  |  |
| GUCUCGUGAGGAUAUGACGCUACUUUUUUGUUUUAGUAGAGUCAGAAGGCACAUGAGGAUCACCCAUGUGAUUC | 78.6 | 48.7 |  |  |
| GUCUGAUUGUAGAAGGUACUUAAUACUCAUGUAACAUGAGGAUCACCCAUGUAUCAACAAUAUUGUAAGGAUAUACAAAUCUCA |  |  |  | 222 |
| GUGACUUAUAGAGGAUAUUGACAUGAGGAUCACCCAUGUAUUUGGUAGUGUUCAAUGAAUUCUUGCGAGAAGGCUAUAAGACAC | 221 | 261 |  |  |
| GUGAGAAUAGGAGGAUAUAUACAACAUGAGGAUCACCCAUGUACCCGUGUAGUAGAAGGUUUGUUUAUAUAUAAUAUUAUAUUU |  |  | 20.2 | 18.7 |
| GUGAGUGGUCAGGAUAUGCUGUACAAAAGUACAGCAGAAGGGACUACAUGAGGAUCACCCAUGUUUACUUCAUG | 268 | 311 |  |  |
| GUGCAAUGAGGAUAUACGUUGGUGAACAUCUGUGUGCUCCUACAUGAGGAUCACCCAUGUAGAAGGCAUGUCAC | 11.4 | 17.1 |  |  |
| GUGCCUAUCUGAGGAUAUCAACGCACUUGAGCGUGAGAAGGCAGAGGUACAUGAGGAUCACCCAUGUCCUCCAUAAAAUAAAAG | 6.65 | 14.1 |  |  |
| GUGCCUUGGGAGAAGGCAGCAUGCAAAGCAUUCUGAGGAUAUUCAUACCGGAAACGGACAUGAGGAUCACCCAUGUGGCACAAA |  |  | 1470 | 72.1 |
| GUGCUAUGAGGAUAUACGUUGGUGGGCAUCUGUGUGCUCCUACAUGAGGAUCACCCAUGUAGAAGGCAUGUCAC | 12.4 | 21.9 |  |  |
| GUGCUCGUGUGAGGAUAUGCUGCCGGGUCGGCUGCAGAAGGUACUAUUAUACAUGAGGAUCACCCAUGUCGCUUUUCUCCGGUG |  |  | 45.6 | 44.9 |
| GUGCUUAACUAGAAGGCCGUAUGCAAAGCAUACGGAGGAUAUGGGUUCCGGAAACGGACAUGAGGAUCACCCAUGUGGCACAAA |  |  | 111 | 12.7 |
| GUGGACUACGUAGGAUAUGUAGGAUAUUCCUACAUGAGGAUCACCCAUGUUAGCAUGGAAGAAGGACAGAAGGACGUGGUCCAG |  |  | 1130 | 16 |
| GUGGUCUGACAUGAGGAUCACCCAUGUGGAAUAAAUACGGGUUAGGAUAUCUUGAGGAUCACCCAAGAGAAGGGAUCGAUUGUU |  |  | 52.8 | 45 |
| GUGGUGAAUUAAGGAUAUCGAGUCUAGAUGUUAAACAUGAGGAUCACCCAUGUGGGUUGCGGUGUCGAGAAGGUAAUUUACGGG |  |  | 64.3 | 33.9 |
| GUGGUUGUCGUAGGAUAUGUAGGAUAUUCCUACAUGAGGAUCACCCAUGUUCGCAUGGAAGAAGGACGGAAGGACGAUGACCAA |  |  | 306 | 125 |
| GUGUACAGAGGAUAUACAUAAGCUAGGAAACUAGCAACUUCACAUGAGGAUCACCCAUGUAGAAGGCUGUACAC | 13.9 | 17.8 |  |  |
| GUGUACAGAGGAUAUACUGGAGCUAGGAAACUAGCAACUUCACAUGAGGAUCACCCAUGUAGAAGGCUGUACAC | 17.1 | 65.7 |  |  |
| GUGUACAGAGGAUAUAUAUGAGCUAGGAAACUAGCAAACUCACAUGAGGAUCACCCAUGUAGAAGGCUGUACAC | 29.4 | 156 |  |  |
| GUGUACAUAUCAGGAUAUCUAUUUCCUACAUGAGGAUCACCCAUGUAGAUGAUCACCCAUGUAAAGGAGAAGGGAUAUGUAUAC |  |  | 384 | 222 |
| GUGUACGGAGGAUAUAUGUGGGCAGCAUACGCUGCAGCUUCACAUGAGGAUCACCCAUGUAGAAGGCUGUGCAC | 23.2 | 131 |  |  |
| GUGUAGGCAGGAUAUACAUGAGGAUCACCCAUGUGAAUAAGAUAGAAUAAGAUAAAGUGUAGAAGGGUUAGUGU | 40.7 | 32.4 |  |  |
| GUGUAGGUAGGAUAUACAUGAGGAUCACCCAUGUGAAUAAGAUAGAAUAAGAUAAAGUGUAGAAGGGCUAGUGU | 39.6 | 31.9 |  |  |
| GUGUGCAGAGGAUAUACAGAGGAAAAGAAAAGAGAAGGGAGACAUGAGGAUCACCCAUGUAGAAGGCUGAGUGU | 64.4 | 91.8 |  |  |
| GUGUUGUCAGGAUAUCUUACAUAACUAUCGUUGUUACCAUUGGAGAAGGGACAUGAGGAUCACCCAUGUUAUCC | 22.3 | 23.7 |  |  |
